From PubChem BioAssay
Many of the other results were omitted from the sample, so hits are more common in it than they were.
UPR XBP1 act = adaptive UPR (XBP1) activation; CHO-XBP1 luciferase reporter, IRE1-XBP1 UPR activation, luminescence; percent of tunicamycin response, DMSO as zero; activation, % at 20 µM; 0.33% of 330,000 active;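 active = versus positive control, 20 µM dose yields 30% or more activation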;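 also: 100% = tunicamycin at 10 µg/mL and 0% = DMSO only wells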
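assay system = CHO-XBP1 luciferase reporter cells | amount = 1000 cells/well | buffer or medium = F12 plus 10% FBS | compound dosing = single point, 20 µM final compound, 1% DMSO | incubation = 16-18 h cell attachment at 37 °C, then 6 h compound exposure | detection = Steady-Glo luminescence read | controls = tunicamycin 10 µg/mL and vehicle-only wells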
UPR CHOP act = apoptotic UPR (CHOP) activation. activation, % at 10 µM. AID 449763. 0.34% of 330,000 active. CHO-CHOP luciferase reporter, luminescence; percent of tunicamycin response over DMSO baseline;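 active = at 10 µM dose, activation of 40% or more, normalized to positive control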;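 also: 100% = tunicamycin at 10 µg/mL and 0% = DMSO alone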
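System: CHO CHOP reporter cells. Amount: 500 cells per well. Buffer or medium: F12 medium, 10% FBS. Compound dosing: one dose, 10 µM in 0.5% DMSO. Incubation: 6 h compound exposure at 37 °C after overnight seeding. Technique: Steady-Glo luciferase luminescence. Benchmarks: tunicamycin and DMSO controls.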
V-ATPase pH = regulators of yeast V-ATPase proton transport; S. cerevisiae, pHLuorin cytosolic pH fluorescence; 0.37% of 350,000 active; response, % at 10 µM; in the data active = response mostly above about 7.3%, no sharp cut-off; inactive = mostly below about 5.4%; also: actives read high
CHOP inhibitor = CHOP inhibition in unfolded protein response | CHO-K1 CHOP-promoter luciferase, tunicamycin-induced, 15-18 h | inhibition, % at 10 µM | 3.8% of 220,000 active;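 active = compounds that reduced the stress-induced luciferase reporter signal by more than about 70% of percent inhibition, limit read from the data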;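 also: 0% = tunicamycin plus vehicle and 100% = wells without tunicamycin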
Tb MetRS inh = Trypanosoma brucei MetRS inhibition | inhibition, % at 11.9 µM | purified T. brucei MetRS, ATP depletion, Kinase-Glo luminescence | 0.4% of 360,000 active;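 active = inhibition above a per-plate cutoff of the control wells' mean inhibition plus 3 SD, cut at about 5.5% in these data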;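 also: 0% = DMSO wells median and 100% = median of wells with control inhibitor compound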
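Test system: purified T. brucei MetRS enzyme. Also added: ATP, methionine and E. coli bulk tRNA substrates. Compound: 11.9 µM single point. Schedule: 15 min enzyme-compound preincubation, 2 h reaction, 10 min detection, 25 °C. Signal: luciferase luminescence of residual ATP, Kinase-Glo. Evaluation: percent inhibition versus plate control medians. Controls: DMSO wells, low control.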
TbMetRS confirm = confirmation of Trypanosoma brucei MetRS inhibitors; shares compounds with Tb MetRS inh; T. brucei MetRS enzyme, luminescence (ATP depletion); inhibition, % at 11.9 µM; 93% of 1,400 active; AID 624412; in the data active = inhibition above about 7%
Jurkat cytotox = Jurkat T cell cytotoxicity for MetRS hits; inhibition, % at 8.3 µM; shares compounds with Tb MetRS inh; AID 624413; 12% of 1,400 active; Jurkat cells viability, ATP luminescence; in the data active = inhibition above about 15%;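 also: 0% = vehicle and 100% = reference inhibitor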
TbMetRS FP orth = orthogonal test for Trypanosoma brucei MetRS inhibitors; 44% of 1,400 active; inhibition, % at 11.9 µM; purified T. brucei MetRS, fluorescence polarization; shares compounds with Tb MetRS inh; in the data active = inhibition above about 17%;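 also: 0% = vehicle wells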
The depositor's hits bear a star; · = no result given.

SMILES	UPR XBP1 act	UPR CHOP act	V-ATPase pH	CHOP inhibitor	Tb MetRS inh	TbMetRS confirm	Jurkat cytotox	TbMetRS FP orth
Nc1ccccc1Nc1cc(-c2ccccc2)[nH]n1	·	·	-1	-163	5.8*	5	96*	-4
CCOc1ccc(CONS(=O)(=O)c2ccc(NC(C)=O)cc2)cc1Cl	-2	-1	-1	26	42*	67*	7	57*
Clc1ccc2nc(COc3ccccc3)[nH]c2c1	-2	4	-3	·	12*	24*	51*	21*
CC(C)(C)c1ccccc1NC(=O)c1ccc(-n2cncn2)c([N+](=O)[O-])c1	-4	1	0	·	13*	43*	2	14
Cc1cc(C)c(NS(=O)(=O)c2cccc3cccnc23)c(C)c1	-1	-1	-2	4	-1	·	·	·
COc1ccc2c(CC(=O)OCC(=O)Nc3ccc4c(c3)OCO4)coc2c1	0	-1	0	-12	10.0*	15*	-7	8
CCOC(=O)/C(=C\c1ccc(N2CCC(c3ccccc3)=N2)cc1)C(C)=O	·	·	8	·	0	·	·	·
COc1cc(OC)cc(-c2noc([C@@H]3O[C@H](CO)[C@@H](O)[C@H]3O)n2)c1	·	·	·	·	0	·	·	·
O=C(Nc1ccc2c(c1)OCO2)C1CC(=O)N(c2ccc(F)cc2)C1 (stereo not drawn)	1	2	2	·	0	·	·	·
O=C(NC(=S)NNC(=O)c1cnccn1)c1ccc(Cl)cc1	-2	-3	4	60	5.9*	2	6	-5
O=C(COC(=O)CCC(=O)c1ccccc1)Nc1nnc(-c2ccccc2)o1	-1	2	-1	·	0	·	·	·
O=C1CC(N(O)c2ccccc2)C(=O)N1c1cc(Cl)cc(Cl)c1 (stereo not drawn)	0	-1	-1	2	13*	65*	-9	28*
Cc1cccc(NC(=O)C2(c3cccs3)CCOCC2)n1	0	0	3	-7	0	·	·	·
CCCNS(=O)(=O)c1cc(CN2C(=O)c3cccnc3C2=O)ccc1OC	-4	-1	1	·	1	·	·	·
O=C(c1ccccc1)c1ccc(-n2cnnc2)c([N+](=O)[O-])c1	4	-1	-2	·	24*	44*	1	26*
COCc1cc(C)nc(SCc2ccc(Br)cc2)c1C#N	1	1	-2	·	0	·	·	·
Cc1cccc(OCCSCc2nc3ccccc3[nH]2)c1	-1	-4	-2	24	8.7*	20*	-2	6
O=C(CCCCC(=O)Nc1ccccc1Cl)Nc1ccccc1Cl	-2	-2	3	·	-2	·	·	·
O=C(O)c1cccc(-n2c(O)c(C=C3N=c4ccccc4=N3)sc2=S)c1	-1	1	1	2	18*	41*	-3	14
Cc1cc(Br)ccc1NC(=O)c1ccc(-n2cncn2)c([N+](=O)[O-])c1	-2	2	16	·	32*	79*	2	52*
O=C(Nc1ccccc1OC(F)F)c1ccc(-n2cncn2)c([N+](=O)[O-])c1	-1	-1	-2	·	19*	52*	-10	22*
CCOc1ccc(N(C(=O)/C=C/C(=O)Nc2cc(C)on2)C(C(=O)NC2CCCC2)c2ccccc2C)cc1 (stereo not drawn)	-2	3	7	69	-1	·	·	·
COC(=O)c1c(NC(=O)CN2C(=O)C(=O)N(C(C)C)C2=O)sc(C)c1C	-1	3	-7	·	0	·	·	·
Cc1cc(C)c(NC(=O)CNC(=O)c2ccc(-n3cncn3)c([N+](=O)[O-])c2)c(C)c1	-2	-1	1	·	8.0*	35*	-2	15
CC(NC(=O)c1cccc2c1Oc1ccccc1S2)C(=O)O (stereo not drawn)	·	·	·	·	8.7*	11*	-8	2
SMILES	UPR XBP1 act	UPR CHOP act	V-ATPase pH	CHOP inhibitor	Tb MetRS inh	TbMetRS confirm	Jurkat cytotox	TbMetRS FP orth
CC12CCC(=O)N1C(C(=O)Nc1cc(Cl)ccc1N1CCOCC1)CS2 (stereo not drawn)	-3	1	0	·	0	·	·	·
COc1ccc2c(CC(=O)OCC(=O)Nc3ccc(C)cc3)coc2c1	-2	-2	5	·	9.8*	25*	4	9
Nc1ncnc2c1ncn2[C@@H]1O[C@H](CNS(=O)(=O)c2ccc3c(c2)CCN(C(=O)C(F)(F)F)C3)[C@@H](O)[C@H]1O	-1	3	1	·	8.7*	17*	16*	9
Cc1ccccc1OCCSCc1nc2ccccc2[nH]1	0	1	-1	27	6.2*	17*	6	6
COCCNC(=O)C(c1ccc(F)cc1)N(Cc1cccs1)C(=O)CCC(=O)Nc1ccccn1 (stereo not drawn)	-6	0	3	·	0	·	·	·
COC(=O)c1nnn(CC(=O)NC(=O)Nc2ccccc2)c1C(=O)OC	0	4	-1	20	6.2*	15*	-7	3
Cc1cc(Br)ccc1NC(=O)CNC(=O)c1ccc(-n2cncn2)c([N+](=O)[O-])c1	-4	1	2	·	27*	63*	1	29*
O=C(O)c1ccc(-n2c(O)c(C=C3N=c4ccccc4=N3)sc2=S)cc1	1	-1	-4	4	7.8*	33*	-5	11
O=C(CNc1cccc2ccccc12)N/N=C/c1ccc[nH]1	0	4	-2	1	9.8*	65*	64*	44*
COc1cc([N+](=O)[O-])cc2sc(NC(=O)c3c(F)cccc3F)nc12	-1	-2	3	14	0	·	·	·
COc1cc(-c2cc(-c3ccc(F)cc3)nc(N)c2C#N)ccc1O	8	1	-1	43	1	·	·	·
CCOC(=O)c1ccc(-c2ccc(C=O)o2)cc1	5	3	-1	-13	0	·	·	·
CC(=O)Nc1ccc(S(=O)(=O)N2CCN(c3cnn(C)c(=O)c3Cl)CC2)cc1	-2	0	0	15	0	·	·	·
CCc1nc(C)cn1S(=O)(=O)c1ccc([N+](=O)[O-])cc1	0	0	-3	12	-1	·	·	·
COc1ccc([C@H]2C[C@H](O)[C@@H](n3cc(COC(=O)c4ccccc4)nn3)CN2CC2CCCCC2)cc1	·	·	1	·	-1	·	·	·
COc1ccc(CNC(=O)CCC(=O)c2ccc(F)cc2)cc1OC	-1	-1	-3	·	0	·	·	·
CC1=C(C(=O)OC2CCCC(C)C2)C(c2ccccc2)NC(=O)N1 (stereo not drawn)	-4	-2	-2	·	0	·	·	·
Cc1cccc(OCCCC(=O)Nc2nc3ccccc3[nH]2)c1	-1	-1	0	73*	63*	67*	5	46*
